Experimental data: PMC3986664 (Molecular Metabolism, 2014)
Where a SMILES comes first, the peptide text is derived from it. [ ]: non-standard residue; d: D form. Aib = CC(C)(N)C(=O)O

What was measured:
[1] = Measure of maximum solubility; format: physicochemical; details: pH 7.4, 10 mM Tris, 4 °C, 48 h, saturated solution, UV 280 nm, single point
Outline: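 Saturated peptide solutions made in 10 mM Tris base, pH adjusted to 7.4, held 48 h at 4 °C and at ambient temperature, then pH re-measured. Serially diluted until no visible precipitate and UV absorbance became linear.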

[2] = Long-term stability study, alkaline RP-HPLC; format: physicochemical

Apparent solubility relative to Asp28 [1] | Difference in stability at six months between Asp28 and IUB75 (Δ1) ([2]; Figure 8, trend-line of degradation slopes) [%] | Stability relative to Asp28 ([2]; same pH and ambient temperature, six month study) | Total degradation ([2]; six months, ambient temperature, 1 mg/ml, 20 mM Tris, 0.1% SDS, pH 8.6) | SMILES
doubling in apparent peptide solubility | – | – | – | CSCC[C@H](NC(=O)[C@H](CC(C)C)NC(=O)[C@H](Cc1c[nH]c2ccccc12)NC(=O)[C@H](CCC(N)=O)NC(=O)[C@@H](NC(=O)[C@H](Cc1ccccc1)NC(=O)[C@H](CC(=O)O)NC(=O)[C@H](CCC(N)=O)NC(=O)[C@H](C)NC(=O)[C@H](CCCNC(=N)N)NC(=O)[C@H](CCCNC(=N)N)NC(=O)[C@H](CO)NC(=O)[C@H](CC(=O)O)NC(=O)[C@H](CC(C)C)NC(=O)[C@H](Cc1ccc(O)cc1)NC(=O)[C@H](CCCCN)NC(=O)[C@H](CO)NC(=O)[C@H](Cc1ccc(O)cc1)NC(=O)[C@H](CC(=O)O)NC(=O)[C@H](CO)NC(=O)[C@@H](NC(=O)[C@H](Cc1ccccc1)NC(=O)[C@@H](NC(=O)CNC(=O)[C@H](CCC(N)=O)NC(=O)[C@H](CO)NC(=O)[C@@H](N)Cc1c[nH]cn1)[C@@H](C)O)[C@@H](C)O)C(C)C)C(=O)N[C@@H](CC(=O)O)C(=O)N[C@@H](CCC(=O)O)C(=O)O [Asp28,Glu29]
– | 40 | approximately twice as stable | more than 20% | CSCC[C@H](NC(=O)[C@H](CC(C)C)NC(=O)[C@H](Cc1c[nH]c2ccccc12)NC(=O)[C@H](CCC(N)=O)NC(=O)[C@@H](NC(=O)[C@H](Cc1ccccc1)NC(=O)[C@H](CC(=O)O)NC(=O)[C@H](CCC(N)=O)NC(=O)[C@H](C)NC(=O)[C@H](CCCNC(=N)N)NC(=O)[C@H](CCCNC(=N)N)NC(=O)C(C)(C)NC(=O)[C@H](CC(=O)O)NC(=O)[C@H](CC(C)C)NC(=O)[C@H](Cc1ccc(O)cc1)NC(=O)[C@H](CCCCN)NC(=O)[C@H](CO)NC(=O)[C@H](Cc1ccc(O)cc1)NC(=O)[C@H](CC(=O)O)NC(=O)[C@H](CO)NC(=O)[C@@H](NC(=O)[C@H](Cc1ccccc1)NC(=O)[C@@H](NC(=O)CNC(=O)[C@H](CCC(N)=O)NC(=O)[C@H](CO)NC(=O)[C@@H](N)Cc1c[nH]cn1)[C@@H](C)O)[C@@H](C)O)C(C)C)C(=O)N[C@@H](CC(=O)O)C(=O)N[C@@H](CCC(=O)O)C(=O)O [IUB75] (H-HSQGTFTSDYSKYLD[Aib]RRAQDFVQWLMDE-OH)
